Data reported in ChEMBL document CHEMBL4396973, “Design and development of a series of borocycles as selective, covalent kallikrein 5 inhibitors” (Bioorg Med Chem Lett, 2019).

Columns and labels:
Kallikrein-14 = target: T1, Kallikrein-14 (Homo sapiens, UniProt Q9P0G3); test: Inhibition of recombinant human C-terminal 10-His-tagged KLK14 (Q19 to M248 residues) expressed in mouse NS0 cells using BOC-VPR-AMC as substrate incubated for 40 mins by FLINT assay
T1 sequence (Q9P0G3 whole entry): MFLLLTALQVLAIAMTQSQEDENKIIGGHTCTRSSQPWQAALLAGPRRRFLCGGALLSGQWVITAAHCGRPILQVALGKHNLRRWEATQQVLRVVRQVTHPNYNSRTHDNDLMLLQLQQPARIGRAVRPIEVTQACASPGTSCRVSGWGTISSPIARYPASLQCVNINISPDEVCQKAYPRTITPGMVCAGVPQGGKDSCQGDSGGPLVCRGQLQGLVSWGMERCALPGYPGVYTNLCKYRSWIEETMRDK

Neutrophil elastase = target: T2, Neutrophil elastase (Homo sapiens, UniProt P08246); test: Inhibition of human neutrophil elastase using MeOSuc-AAPV-AMC as substrate incubated for 40 mins by FLINT assay
T2 sequence (P08246 whole entry): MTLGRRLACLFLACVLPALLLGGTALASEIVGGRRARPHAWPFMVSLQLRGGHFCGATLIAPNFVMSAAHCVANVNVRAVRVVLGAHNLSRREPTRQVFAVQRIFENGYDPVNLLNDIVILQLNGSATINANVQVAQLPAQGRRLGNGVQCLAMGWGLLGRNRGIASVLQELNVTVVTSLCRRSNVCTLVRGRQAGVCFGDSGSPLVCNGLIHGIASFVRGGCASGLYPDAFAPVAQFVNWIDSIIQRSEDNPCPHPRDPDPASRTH

[1] = target: Kallikrein-5 (Homo sapiens) (UniProt Q9Y337); test: Covalent reversible inhibition of human recombinant 6His-Q-FLAG-tagged KLK5 expressed in baculovirus infected Sf9 insect cells assessed as dissociation half life
Chain of Kallikrein-5 (Homo sapiens) (Q9Y337 whole entry): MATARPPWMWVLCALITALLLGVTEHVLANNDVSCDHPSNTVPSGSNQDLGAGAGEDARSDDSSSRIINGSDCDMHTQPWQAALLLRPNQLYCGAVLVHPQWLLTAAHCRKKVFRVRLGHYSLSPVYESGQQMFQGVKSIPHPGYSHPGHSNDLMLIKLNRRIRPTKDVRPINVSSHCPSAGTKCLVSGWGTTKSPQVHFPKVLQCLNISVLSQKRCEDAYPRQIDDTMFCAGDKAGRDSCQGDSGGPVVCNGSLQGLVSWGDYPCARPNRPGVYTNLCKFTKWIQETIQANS
How it was run: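 Jump-dilution experiment used to follow dissociation from KLK5. The apparent off-rate constant (K-off, per min) and dissociation half-life (T1/2) were derived from it.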

[2] = Genotoxicity in Salmonella typhimurium TA1535 in presence of rat S9 fraction by mini-Ames test; assay type: toxicity, subcellular; details: salmonella enterica subsp. enterica serovar typhimurium
[3] = Genotoxicity in Salmonella typhimurium TA98 in presence of rat S9 fraction by mini-Ames test; assay type: toxicity, subcellular; details: salmonella enterica subsp. enterica serovar typhimurium
Plasma kallikrein = Plasma kallikrein (Homo sapiens, UniProt P03952); test: Inhibition of human C-terminal 6-His-tagged KLKB1 (G20-A638 residues) expressed in mouse NS0 cells using PFR-AMC as substrate incubated for 40 mins by FLINT assay
Chain of Plasma kallikrein (P03952 20-390 limits assumed): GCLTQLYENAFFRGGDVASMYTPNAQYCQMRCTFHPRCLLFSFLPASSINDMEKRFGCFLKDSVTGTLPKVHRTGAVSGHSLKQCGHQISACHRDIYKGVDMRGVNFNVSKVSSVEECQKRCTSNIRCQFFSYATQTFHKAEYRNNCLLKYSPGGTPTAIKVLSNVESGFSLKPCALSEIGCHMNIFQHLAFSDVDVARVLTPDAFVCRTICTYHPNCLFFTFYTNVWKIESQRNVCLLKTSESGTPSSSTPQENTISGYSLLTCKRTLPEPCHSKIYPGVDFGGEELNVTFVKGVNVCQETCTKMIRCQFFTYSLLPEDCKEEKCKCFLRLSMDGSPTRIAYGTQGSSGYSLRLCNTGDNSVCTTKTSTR
Chain of Plasma kallikrein (P03952 391-638 limits assumed): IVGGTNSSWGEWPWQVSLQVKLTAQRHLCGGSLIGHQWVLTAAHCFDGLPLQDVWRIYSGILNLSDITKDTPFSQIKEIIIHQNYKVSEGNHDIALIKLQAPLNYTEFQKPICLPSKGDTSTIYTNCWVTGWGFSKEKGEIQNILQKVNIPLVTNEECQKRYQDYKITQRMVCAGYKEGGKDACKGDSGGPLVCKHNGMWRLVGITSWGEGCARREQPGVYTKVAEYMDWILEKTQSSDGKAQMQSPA

Kallikrein-8 = target: T3, Kallikrein-8 (Homo sapiens, UniProt O60259); test: Inhibition of recombinant human C-terminal 10-His-tagged KLK8 (Gln29 to Gly260 residues) expressed in mouse NS0 cells using BOC-VPR-AMC as substrate incubated for 40 mins by FLINT assay
T3 sequence (O60259 whole entry): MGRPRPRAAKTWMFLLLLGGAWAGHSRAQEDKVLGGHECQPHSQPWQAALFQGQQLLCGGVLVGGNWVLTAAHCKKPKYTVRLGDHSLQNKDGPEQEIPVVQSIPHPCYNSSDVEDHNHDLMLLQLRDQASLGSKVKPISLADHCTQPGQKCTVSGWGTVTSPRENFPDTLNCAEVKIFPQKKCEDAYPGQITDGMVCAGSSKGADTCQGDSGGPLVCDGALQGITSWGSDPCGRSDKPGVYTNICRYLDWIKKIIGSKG

## Cl.N=C(N)c1ccc([C@H]2Cc3ccc(C(F)(F)F)cc3B(O)O2)cc1OCc1cccnc1
Kallikrein-14
  IC50: 31.6 nM
Neutrophil elastase
  IC50: > 100000 nM
[1]
  T1/2: 1.17 h
[2]
  Activity: Non-Toxic
[3]
  Activity: Non-Toxic
Plasma kallikrein
  IC50: 20 nM
Kallikrein-8
  IC50: 6.31 nM
